Data on 48 compounds can be found in ChEMBL document CHEMBL4251594, “Design and synthesis of sulfonamidophenylethylureas as novel cardiac myosin activator” (Eur J Med Chem, 2018).

For one data set, the species on record is Bos taurus. The data set is described as follows: Activation of actin-stimulated bovine cardiac myosin S1 fragment ATPase activity in sarcomere at 10 uM after 10 mins by spectrophotometric analysis relative to control.
Data set [1] relates to Rattus norvegicus. The data set is described as follows: Positive inotropic activity in Sprague-Dawley rat heart assessed as increase in ejection fraction at 2 to 16 ug/kg/min infused for 3 mins by echocardiographic analysis. Type of data set: functional. A digest of the protocol:
(§1)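 Seven-week-old male Sprague-Dawley rats; dosing via internal jugular vein central line, infused at 0, 2, 4, 8 and 16 µg/kg/min for 3 minutes from a 40 µg/mL final solution (concentration checked by HPLC against three standards). M-mode echocardiography at baseline and 16 µg/kg/min with a 25 MHz transducer; percent rise in LV fractional shortening and ejection fraction.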

The species named for another data set is Gallus gallus. The data set is described as follows: Activation of actin-stimulated chicken gizzard smooth muscle myosin S1 fragment ATPase activity at 100 uM after 10 mins by spectrophotometric analysis relative to control.
The species entered for a further data set is Oryctolagus cuniculus. The experiment in a line: Activation of actin-stimulated rabbit skeletal muscle myosin S1 fragment ATPase activity at 100 uM after 10 mins by spectrophotometric analysis relative to control.
For data set [2], the system named is Cardiac muscle cell. The experiment in a line: Positive inotropic activity in Sprague-Dawley rat ventricular myocytes assessed as change in ventricular cell contractility by measuring cell shortening at 5 uM. The format is functional.
Data set [3] has as its system Rattus norvegicus. The data set is described as follows: Positive inotropic activity in Sprague-Dawley rat heart assessed as increase in left ventricle fractional shortening at 2 to 16 ug/kg/min infused for 3 mins by echocardiographic analysis. Type of data set: functional. The method, boiled down: as §1
Data set [4] relates to Cardiac muscle cell. The data set is described as follows: Positive inotropic activity in Sprague-Dawley rat ventricular myocytes assessed as change in ventricular cell contractility by measuring cell shortening at 1 uM. The format is functional.
A short description of data set [5]: Aqueous solubility of the compound in water. Type of data set: physicochemical. The conditions noted are these: buffer.

Turning to `CC(C)c1ccc(CCNC(=O)NCCCc2ccccc2)cc1`, in the data set listed under Bos taurus, the Activity is 33.3%.
Still for that read-out and setting: the figure for `NS(=O)(=O)c1ccc(CCNC(=O)NCCCCc2ccccc2)cc1` is 36.6%.
As to `COc1ccc(CNC(=O)NCCCc2ccccc2)cc1OC`, the Activity in the data set listed under Bos taurus came to 38.8%.
For `COc1ccccc1CCNC(=O)NCCCc1ccccc1`, the Activity in the data set on Rattus norvegicus [1] is 13.58%; in the data set listed under Gallus gallus it was 5.3%; in the data set filed under Bos taurus, 95.1%; in the data set filed under Oryctolagus cuniculus, 3.5%; in the data set on Cardiac muscle cell [2] it was 19.7%; in the data set on Rattus norvegicus [3] it was 20.47%.
As to `CC(C)N(CCc1ccc(S(=O)(=O)N(C)C)cc1)C(=O)N(C)CCCc1ccccc1`, the Activity in the data set listed under Bos taurus came out at 40.6%.
In the case of `O=C(NCCCc1ccccc1)NCCc1ccccc1F`, the results for the Activity with Rattus norvegicus [1], in the data set filed under Bos taurus and in the data set with Rattus norvegicus [3] were 8.76%, 65.4% and 12.52%, respectively.
Turning to `CN(C)S(=O)(=O)c1ccc(CCNC(=O)NCCCc2ccccc2)cc1`, the Activity is 11.55% with Rattus norvegicus [1]; -1.9% in the data set filed under Gallus gallus; 91.6% in the data set filed under Bos taurus; -3.8% in the data set filed under Oryctolagus cuniculus; 47.9% in the data set with Cardiac muscle cell [2]; 17.62% with Rattus norvegicus [3].
`NS(=O)(=O)c1ccc(NC(=O)NCCCc2ccccc2)cc1`: the Activity in the data set listed under Bos taurus was determined as 31.8%.
Regarding `COc1ccc(CCCNC(=O)NCCc2ccc(S(N)(=O)=O)cc2)cc1`, in the data set listed under Bos taurus, the Activity was 34.8%.
Consider `O=C(NCCCc1ccccc1)NCCc1ccccc1`, for which the Activity with Rattus norvegicus [1] was 12.15%; in the data set filed under Gallus gallus, -4.7%; in the data set listed under Bos taurus it was 51.1%; in the data set filed under Oryctolagus cuniculus, -2.1%; in the data set with Cardiac muscle cell [2] it was 20.8%; with Rattus norvegicus [3], 18.9%.
In the case of `COc1ccc(CCCNC(=O)NCc2ccccc2)cc1`, the Activity in the data set filed under Bos taurus was determined as 30.5%.
Regarding `COc1cccc(CCNC(=O)NCCCc2ccccc2)c1`, the Activity in the data set listed under Bos taurus came out at 35%.
Same read-out and setting: the figure for `CN(C)S(=O)(=O)c1ccc(C2CCN(C(=O)NCCCc3ccccc3)CC2)cc1` is 85.1%; for `COc1ccc(CCNC(=O)NCCCCc2ccccc2)cc1OC` it is 32.5%; for `O=C(NCCCc1ccc(F)cc1)NCc1ccccc1` it is 9.5%.
Turning to `Cc1ccc2c(c1)C(=O)[C@]1(O)CCN(c3ccccc3)C1=N2`, the figures for the Activity in the data set filed under Gallus gallus and in the data set listed under Oryctolagus cuniculus were -35.7% and -50.7%, respectively.
`CN(C)S(=O)(=O)c1ccc(CNC(=O)N2CCC(c3ccccc3)CC2)cc1`: the Activity in the data set listed under Bos taurus is 27.6%.
With `CN(C)S(=O)(=O)c1ccc(CNC(=O)NCCCc2ccccc2)cc1`, the Activity in the data set listed under Bos taurus came to 34.5%.
Turning to `O=C(NCCCc1ccccc1)NCCc1ccc([N+](=O)[O-])cc1`, the Activity in the data set listed under Bos taurus was determined as 56.2%.
On the same count and under the same terms, with `CN(C)S(=O)(=O)c1ccc(C2CCN(C(=O)NCc3ccccc3)CC2)cc1` the figure was 36.9%.
On to `Nc1ccc(CCNC(=O)NCCCc2ccccc2)cc1`, for which the Activity in the data set with Rattus norvegicus [1] worked out at 4.16%; in the data set listed under Bos taurus, 55.2%; with Rattus norvegicus [3], 6.37%.
For the compound `COc1ccc(CCCNC(=O)NCCc2ccc(OC)c(OC)c2)cc1`, the Activity in the data set listed under Bos taurus was 38.4%.
Same read-out and setting: the figure for `O=C(NCCCc1ccccc1)NCCc1ccc(C(=O)O)cc1` is 40.6%; for `CN(C)c1ccc(CCNC(=O)NCCCc2ccccc2)cc1` it is 45.3%.
For `CN(CCCc1ccccc1)C(=O)N(C)CCc1ccc(S(=O)(=O)N(C)C)cc1`, the Activity was determined as 0.27% with Rattus norvegicus [1], 69% in the data set listed under Bos taurus and 0.46% with Rattus norvegicus [3].
In the case of `COC(=O)N1CCN(Cc2cccc(NC(=O)Nc3ccc(C)nc3)c2F)CC1` [OMECAMTIV MECARBIL], the Activity in the data set on Cardiac muscle cell [4] was 33.8%; in the data set with Rattus norvegicus [1], 13.35%; in the data set listed under Gallus gallus it was -5.5%; in the data set filed under Bos taurus, 58%; in the data set listed under Oryctolagus cuniculus, 2.8%; with Rattus norvegicus [3], 20.32%.
As to `O=C(NCCCc1ccccc1)NCc1ccccc1`, the Activity in the data set with Rattus norvegicus [1] is 18.27%; in the data set filed under Gallus gallus, -3.7%; in the data set filed under Bos taurus, 53.3%; in the data set filed under Oryctolagus cuniculus, 1.4%; with Cardiac muscle cell [2] it was 25.3%; in the data set on Rattus norvegicus [3] it was 30.04%.
Consider `CN(CCCc1ccccc1)C(=O)NCCc1ccc(S(=O)(=O)N(C)C)cc1`, for which the Activity with Rattus norvegicus [1] was 15.47%; in the data set listed under Bos taurus it was 47.6%; in the data set with Rattus norvegicus [3], 23.19%.
Consider `COc1ccc(CCNC(=O)NCCCc2ccccc2)cc1`, for which the Activity in the data set filed under Bos taurus came to 40%.
Consider `CN(C)S(=O)(=O)c1ccc(CCNC(=O)N2CCC(c3ccccc3)CC2)cc1`, for which the Activity in the data set listed under Bos taurus worked out at 40.7%.
For `NS(=O)(=O)c1ccc(CCNC(=O)NCCCc2ccccc2)cc1`, the Activity in the data set on Rattus norvegicus [1] was 7.23%; in the data set listed under Bos taurus, 41.9%; with Rattus norvegicus [3] it was 11.24%.
Turning to `CN(C)S(=O)(=O)c1ccc(CCNC(=O)NCCCc2ccc(F)cc2)cc1`, the Activity in the data set listed under Bos taurus was determined as 20.6%.
The same measure, in the same setting: the figure for `CN(C)S(=O)(=O)c1ccc(CCCNC(=O)NCc2ccccc2)cc1` is 20.8%.
The same measure, in the same setting: with `COc1ccc(S(N)(=O)=O)c(CCNC(=O)NCCCc2ccccc2)c1` the figure was 29.4%; with `O=C(NCCCc1ccccc1)NCCc1ccc(Cl)cc1`, 31%; with `COc1ccc(CNC(=O)NCCCc2ccccc2)cc1`, 25.4%.
Same read-out and setting: the figure for `CN(C)S(=O)(=O)c1ccc(C2CCN(C(=O)NCCc3ccccc3)CC2)cc1` is 32.6%.
Regarding `NS(=O)(=O)c1ccc(CNC(=O)NCCCc2ccccc2)cc1`, the Activity in the data set listed under Bos taurus was 39.6%.
Same read-out and setting: the figure for `NS(=O)(=O)c1ccc(CCNC(=O)NCCCc2ccc(F)cc2)cc1` is 19.1%.
On the same count and under the same terms, the figure for `CCN(CCCc1ccccc1)C(=O)N(CC)CCc1ccc(S(=O)(=O)N(C)C)cc1` is 30.3%.
The same measure, in the same setting: with `O=C(NCCCc1ccccc1)NCCc1ccc(Cl)cc1Cl` the figure was 37.3%.
Consider `O=C(NCCCc1ccccc1)NCCc1ccc(F)cc1`, for which the Activity in the data set listed under Bos taurus was 38.6%.
Turning to `COc1ccc(CCNC(=O)NCCCc2ccccc2)cc1OC`, the Activity in the data set on Rattus norvegicus [1] was 15.87%; in the data set filed under Gallus gallus, 4.3%; in the data set listed under Bos taurus, 122%; in the data set filed under Oryctolagus cuniculus it was -2.4%; in the data set with Cardiac muscle cell [2], 22.2%; in the data set on Rattus norvegicus [3] it was 23.97%.
For `CCN(CCc1ccc(S(=O)(=O)N(C)C)cc1)C(=O)NCCCc1ccccc1`, the Activity in the data set listed under Bos taurus was found to be 39.5%.
Same read-out and setting: the figure for `NS(=O)(=O)c1ccc(CCNC(=O)NCCCc2ccc(Cl)cc2)cc1` is 37.9%.
On the same count and under the same terms, with `CC(C)N(CCc1ccc(S(=O)(=O)N(C)C)cc1)C(=O)NCCCc1ccccc1` the figure was 38.1%.
Regarding `Cc1ccc(CCNC(=O)NCCCc2ccccc2)cc1`, the solubility entry in data set [5] is “Insoluble”. Moreover, the Activity in the data set listed under Bos taurus was 73.8%.
For the compound `CN(CCc1ccc(S(=O)(=O)N(C)C)cc1)C(=O)NCCCc1ccccc1`, the values for the Activity in the data set with Rattus norvegicus [1], in the data set listed under Bos taurus and with Rattus norvegicus [3] were 24.19%, 52.3% and 38.96%, respectively.
